This is an account of results in ChEMBL document CHEMBL1141508, “Lysinyl macrocyclic hexaoxazoles: synthesis and selective G-quadruplex stabilizing properties” (Bioorg Med Chem Lett, 2008).

Structures are written as SMILES. pIC50: −log10 of the molar value.

The species named for one experiment is Homo sapiens. Description: Binding affinity to human d(T2AG3)4 DNA assessed as transition temperature. An outline of the steps: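 UV melting of d[T2G3(T2AG3)3A] (5 μM strand) with macrocycle at 20 μM in 10 mM potassium phosphate pH 7.5, KCl added to 150 mM total K+. Absorbance read at 295 nm, 1 cm quartz cuvette; temperature raised in 0.5 °C steps with 1.5 min equilibration, absorbance averaged over 5 s at each step.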

Another experiment concerns Salmonidae. Description: Binding affinity to salmon testes DNA assessed as transition temperature. In short, it runs like this:
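Salmon testes DNA (15 μM base pair) melted with ligand at 15 μM in 10 mM EPPS pH 7.5, KCl added to 50 mM total K+. Absorbance followed at 260 nm in a 1 cm quartz cuvette; heating in 0.5 °C increments, 1.5 min equilibration per setting, readings averaged over 5 s.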

A short description of experiment [1]: Cytotoxicity against human RPMI8402 cells. Type of experiment: functional, cell-based. Conditions: RPMI 8402.

Regarding `CC(C)[C@@H]1NC(=O)c2coc(n2)-c2coc(n2)-c2coc(n2)[C@H](CCCCN(C)C)NC(=O)c2coc(n2)-c2coc(n2)-c2coc1n2`, the T in the experiment filed under Homo sapiens was 81 °C; in the experiment on Salmonidae, 76 °C.
The corresponding values for `CC(C)[C@@H]1NC(=O)c2coc(n2)-c2coc(n2)-c2coc(n2)[C@H](CCCCN)NC(=O)c2coc(n2)-c2coc(n2)-c2coc1n2` are 90 °C and 76.5 °C.
`NCCCC[C@@H]1NC(=O)c2coc(n2)-c2coc(n2)-c2coc(n2)[C@H](CCCCN)NC(=O)c2coc(n2)-c2coc(n2)-c2coc1n2`: the T came out at 102 °C in the experiment filed under Homo sapiens and 79 °C in the experiment on Salmonidae.
Consider `CC(=O)NCCCC[C@@H]1NC(=O)c2coc(n2)-c2coc(n2)-c2coc(n2)[C@H](C(C)C)NC(=O)c2coc(n2)-c2coc(n2)-c2coc1n2`, for which the T in the experiment listed under Homo sapiens was 79 °C; with Salmonidae it was 76.5 °C.
What is called pIC50 is the negative decadic logarithm of the IC50, by convention in mol/L. Consider `CC(C)[C@@H]1NC(=O)c2coc(n2)-c2coc(n2)-c2coc(n2)[C@H](C(C)C)NC(=O)c2coc(n2)-c2coc(n2)-c2coc1n2` [HEXAOXAZOLE DIVALINE], for which the values for the T in the experiment listed under Homo sapiens and with Salmonidae were 77 °C and 76.5 °C, respectively. Also, the pIC50 in experiment [1] was 6.40.
